Source: ChEMBL document CHEMBL1127734, “Selective ligands for rat A3 adenosine receptors: structure-activity relationships of 1,3-dialkylxanthine 7-riboside derivatives” (J Med Chem, 1994)

What was measured:
Adenosine receptor A3 = target: T1, Adenosine receptor A3 (Rattus norvegicus, UniProt P28647); assay: Displacement of specific [125]AB-MECA binding in membranes of CHO cells stably transfected with the rat A3-cDNA; format: cell membranes
T1 sequence (P28647 whole entry): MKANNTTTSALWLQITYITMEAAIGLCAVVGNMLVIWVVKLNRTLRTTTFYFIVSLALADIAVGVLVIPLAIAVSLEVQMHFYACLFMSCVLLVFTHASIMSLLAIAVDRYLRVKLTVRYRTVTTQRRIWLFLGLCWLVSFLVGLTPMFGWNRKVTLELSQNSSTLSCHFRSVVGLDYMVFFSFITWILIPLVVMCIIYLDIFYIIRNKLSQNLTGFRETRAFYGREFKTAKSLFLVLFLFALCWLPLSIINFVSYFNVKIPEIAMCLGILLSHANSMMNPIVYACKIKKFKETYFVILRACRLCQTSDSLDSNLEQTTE

Adenosine receptor A2a = Adenosine receptor A2a (Rattus norvegicus, UniProt P30543); assay: Displacement of specific [3H]- CGS-21680 in rat striatal membranes A2a receptor; format: cell membranes, Membrane
How it was run: (§1)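 Rat striatal membranes; [3H]CGS 21680 binding at A2a receptors. Adenosine deaminase (3 units/mL) present during membrane preparation, which includes a 30 °C, 30 min incubation, and during radioligand incubation.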

[1] = target: Adenosine receptors; A1 & A3 (Rattus norvegicus) (UniProt P25099+P28647); assay: Selectivity ratio (Ki's)for A1 and A3 receptors in rat brain; format: tissue-based
How it was run: (§2)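 Ratio of Ki values from rat A1 (cortical, [3H]PIA) or A2a (striatal, [3H]CGS 21680) binding over Ki from rat A3 binding ([125I]AB-MECA, CHO membranes). Where one value is only a percent displacement, a conservative boundary estimate of the ratio is given.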

[2] = target: Adenosine receptor A2a and A3 (Rattus norvegicus) (UniProt P30543+P28647); assay: Selectivity for A2a and A3 receptors in rat brain as ratio of Ki; format: tissue-based; how it was run: as §2
[3] = target: Adenosine receptor A2a (Rattus norvegicus) (UniProt P30543); assay: Displacement of specific [3H]- CGS-21680 in rat striatal membranes A2a receptor at 10e-4 M concentration; format: cell membranes; conditions: Membrane
Adenosine receptor A1 = target: T2, Adenosine receptor A1 (Rattus norvegicus, UniProt P25099); assay: Tested for the displacement of specific [3H]PIA in rat brain membranes of A1 receptor; format: cell membranes
T2 sequence (P25099 whole entry): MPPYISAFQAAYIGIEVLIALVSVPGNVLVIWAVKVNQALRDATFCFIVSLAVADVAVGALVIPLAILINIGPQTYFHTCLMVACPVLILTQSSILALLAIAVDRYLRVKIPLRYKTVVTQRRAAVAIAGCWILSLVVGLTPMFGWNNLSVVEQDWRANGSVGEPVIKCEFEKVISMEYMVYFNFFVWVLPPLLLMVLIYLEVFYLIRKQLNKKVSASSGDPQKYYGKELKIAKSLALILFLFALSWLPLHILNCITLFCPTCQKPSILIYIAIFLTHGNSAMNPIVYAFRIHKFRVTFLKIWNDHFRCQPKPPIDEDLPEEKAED

[4] = target: T3, Adenosine receptor A1 (Rattus norvegicus) (UniProt P25099); assay: Percent displacement of [3H]PIA from A1 receptor of rat brain membrane at 10e-4 M
T3 sequence (whole entry): T2 sequence (P25099 whole entry)
How it was run: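 A1 receptor binding in rat cortical membranes with [3H]-(R)-PIA. Adenosine deaminase (3 units/mL) present during membrane preparation, which includes a 30 °C, 30 min incubation, and during radioligand incubation. Result given as displacement of specific binding, as Ki or as percent displacement at the stated concentration.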

[5] = target: Adenosine receptor A2a (Rattus norvegicus) (UniProt P30543); assay: Displacement of [3H]- CGS-21680 from A2a receptor of rat striatal membrane at 3*10e-4 M; how it was run: as §1
[6] = target: Adenosine receptor A2a (Rattus norvegicus) (UniProt P30543); assay: Displacement of [3H]CGS-21680 from A2a receptor of rat striatal membrane at 10e-5 M; how it was run: as §1
[7] = target: Adenosine receptor A2a (Rattus norvegicus) (UniProt P30543); assay: Displacement of [3H]CGS-21680 from A2a receptor of rat striatal membrane at 10e-4 M; how it was run: as §1

Chain of Adenosine receptor A2a (Rattus norvegicus) (P30543 whole entry): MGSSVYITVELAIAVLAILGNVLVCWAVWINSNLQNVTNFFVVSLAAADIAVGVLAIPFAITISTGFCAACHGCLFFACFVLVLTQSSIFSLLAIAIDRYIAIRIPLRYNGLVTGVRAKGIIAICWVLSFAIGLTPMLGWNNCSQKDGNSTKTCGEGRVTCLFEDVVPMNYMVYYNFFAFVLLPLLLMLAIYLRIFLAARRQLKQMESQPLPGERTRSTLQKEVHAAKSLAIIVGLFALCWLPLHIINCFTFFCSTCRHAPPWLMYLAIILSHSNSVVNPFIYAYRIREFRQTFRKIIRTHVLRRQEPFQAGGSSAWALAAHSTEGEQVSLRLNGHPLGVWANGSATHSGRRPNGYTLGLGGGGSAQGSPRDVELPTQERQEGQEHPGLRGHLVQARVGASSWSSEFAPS
Chain of Adenosine receptor A2a (P30543 whole entry): as above
Chain of Adenosine receptor A2a and A3 (Rattus norvegicus) (P30543 whole entry, looked up, one chain of several): as the sequence (P30543 whole entry) above

| SMILES | Ki (Adenosine receptor A3) [µM] | Ki (Adenosine receptor A2a) [µM] | Selectivity ratio [1] | Selectivity ratio [2] | inhibition [3] [%] | Ki (Adenosine receptor A1) [µM] | inhibition [4] [%] | inhibition [5] [%] | inhibition [6] [%] | inhibition [7] [%] |
| --- | --- | --- | --- | --- | --- | --- | --- | --- | --- | --- |
| CCCCn1c(=O)c2c(ncn2C2O[C@H](C(N)=O)[C@@H](O)[C@H]2O)n(CCCC)c1=O (some centres not stated) | 15.3 | 54.9 | 0.2 | 3.6 | – | – | – | – | – | – |
| CCCCCCn1c(=O)c2c(ncn2C2O[C@H](C(=O)NC)[C@@H](O)[C@H]2O)n(CCCCCC)c1=O (some centres not stated) | 10.3 | – | 3 | > 10 | 0 | 30.8 | – | – | – | – |
| CCCCn1c(=O)c2c(ncn2C2O[C@H](C(=O)N(C)C)[C@@H](O)[C@H]2O)n(CCCC)c1=O (some centres not stated) | 228 | 53.5 | 0.04 | 0.23 | – | 9.1 | – | – | – | – |
| CCCCCn1c(=O)c2c(ncn2C2O[C@H](C(=O)NC)[C@@H](O)[C@H]2O)n(CCCCC)c1=O (some centres not stated) | 2.63 | – | 4.3 | > 1 | 2 | – | – | – | – | – |
| CCCCn1c(=O)c2c(ncn2C2O[C@H](C(=O)OC)[C@@H](O)[C@H]2O)n(CCCC)c1=O (some centres not stated) | 3.23 | – | 1.2 | > 1 | – | 3.72 | – | 0 | – | – |
| CCCCCCn1c(=O)c2c(ncn2C2O[C@H](CO)[C@@H](O)[C@H]2O)n(CCCCCC)c1=O (some centres not stated) | 43 | – | 0.23 | – | – | 9.75 | – | – | 7.8 | – |
| CCCCn1c(=O)c2c(ncn2C2O[C@H](C(=O)NCC)[C@@H](O)[C@H]2O)n(CCCC)c1=O (some centres not stated) | 0.602 | 38.1 | 10 | 63 | – | 6.21 | – | – | – | – |
| CCCCn1c(=O)c2c(ncn2C2O[C@H](CO)[C@@H](O)[C@H]2O)n(Cc2ccccc2)c1=O (some centres not stated) | 12.9 | 8.67 | 0.17 | 0.67 | – | 2.19 | – | – | – | – |

Continued, values first:

| Ki (Adenosine receptor A3) [µM] | Ki (Adenosine receptor A2a) [µM] | Selectivity ratio [1] | Selectivity ratio [2] | inhibition [3] [%] | Ki (Adenosine receptor A1) [µM] | inhibition [4] [%] | inhibition [5] [%] | inhibition [6] [%] | inhibition [7] [%] | SMILES |
| --- | --- | --- | --- | --- | --- | --- | --- | --- | --- | --- |
| 6.03 | 19.5 | 0.69 | 3.2 | – | 4.19 | – | – | – | – | CCCCn1c(=O)c2c(ncn2C2O[C@H](CO)[C@@H](O)[C@H]2O)n(CCCC)c1=O (some centres not stated) |
| 0.074 | – | > 1 | > 1 | 4 | – | 21 | – | – | – | COc1nc2c(c(=O)n(C)c(=O)n2C)n1C1O[C@H](CO)[C@@H](O)[C@H]1O (some centres not stated) |
| 81.2 | – | 0.2 | > 1 | 32 | 15.9 | – | – | – | – | CCCn1c(=O)c2c(ncn2C2O[C@H](CO)[C@@H](O)[C@H]2O)n(CCC)c1=O (some centres not stated) |
| 89.4 | – | 0.3 | > 1 | – | 27 | – | – | – | 2 | Cn1c(=O)c2c(ncn2C2O[C@H](CO)[C@@H](O)[C@H]2O)n(C)c1=O (some centres not stated) |
| 4.81 | 47.3 | 1.8 | 9.8 | – | 8.79 | – | – | – | – | CCCCCn1c(=O)c2c(ncn2C2O[C@H](CO)[C@@H](O)[C@H]2O)n(CCCCC)c1=O (some centres not stated) |
| 1.4 | 4.25 | 1.6 | 3 | – | 2.25 | – | – | – | – | CCCCn1c(=O)c2c(ncn2C2O[C@H](CO)[C@@H](O)[C@H]2O)n(CCCC)c1=S (some centres not stated) |
